Avidin fluor: green autofluorescence of compounds with avidin beads – biophysical, 488/530 nm, flow cytometry, artefact control, profiling panel; compound fluorescence 488/530 nm; active compounds read high; fluorescence (KMESF) at 10 µM; 0.38% of 220,000 active; AID 1775, 2009; in the data active = fluorescence above about 47
ABCB1 inh: ABCB1 efflux pump inhibitors, primary screen, cell-based, multiplex, flow cytometry, ABCG2 counter-screen; CCRF-Adr cells, JC-1 efflux; inhibition, % at 6.6 µM; 0.067% of 190,000 active; AID 1326, 2008; in the data active = inhibition above about 40%;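 note: 0% = vehicle and 100% = reference inhibitor; higher value means more JC-1 retained so stronger ABCB1 efflux block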
ABCG2 block: ABCG2 efflux pump inhibitors, primary screen, multiplex with ABCB1, IgMXP3 cells, flow cytometry; Broad substrate specificity ATP-binding cassette transporter ABCG2 (Homo sapiens), Q9UNQ0; 0.1% of 190,000 active; inhibition, % at 6.6 µM; JC-1 efflux;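 active = inhibition above 80%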;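 note: 0% = DMSO and 100% = nicardipine control wells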
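Test system: ABCG2 IgMXP3 and barcoded ABCB1 CCRF-Adr cell mix; Schedule: cells with compound and JC-1, 10 min at 25 °C, rotating, no wash; Technique: flow cytometry of retained JC-1 fluorescence; Measure: % inhibition of efflux relative to nicardipine and DMSO; Controls: nicardipine high and DMSO low controls.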
PKD1 inh: inhibitors of human PKD1 kinase, biochemical, fluorescence polarization; inhibition, % (no concentration beside the values); AID 797, 2007; PKD1 kinase fluorescence polarization assay; 0.056% of 200,000 active; Serine/threonine-protein kinase D1 (Homo sapiens), Q15139
GSH fluor: compound fluorescence on glutathione beads, profiling panel, artefact control, biophysical, 488/530 nm, flow cytometry; GSH beads flow cytometry, compound fluorescence 488/530 nm; active compounds read high; fluorescence (KMESF) at 10 µM; 0.25% of 190,000 active; in the data active = fluorescence above about 89;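 note: glutathione beads carrying GST-tagged Bcl family fusion proteins plus one bare bead set; values are compound well signal with DMSO vehicle wells as background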
Lmaj promast: Leishmania major promastigote growth inhibition, primary screen. Leishmania major promastigotes, resazurin fluorescence viability. inhibition, % at 10 µM. 9% of 200,000 active;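 note: promastigotes grown with compound for 44 hours at 28 °C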
Starred values were filed as active, the others as inactive; . = no result given. The entries come from a sample that favours hits as a whole. Cut-off read from the data, not from the text of the source, unless noted: active = inhibition above about 50%; inactive = the rest.

SMILES	Avidin fluor	ABCB1 inh	ABCG2 block	PKD1 inh	GSH fluor	Lmaj promast
COc1cccc(/C=N/NC(=O)c2ccccc2)c1OS(=O)(=O)c1ccccc1	9	1	9	-15	7	92*
CCOC(=O)/C(C(=O)Nc1ccc(Cl)cc1Cl)=C1/NC(C)(C)Cc2ccccc21	17	1	73	7	12	73*
Cc1[nH]c2ccccc2c1C(=O)CSC(=S)N1CCCCC1	11	0	4	5	13	7
COC(=O)c1ccc(S(=O)(=O)NC(C)(C)C)n1C	8	.	.	.	.	.
OCCN1CCN(Cc2cccc(Oc3ccc(Cl)cc3)c2)CC1	14	1	1	0	32	99*
Cc1ccc(OCCOCCN2CCCCC2)c([N+](=O)[O-])c1	7	0	-1	-4	22	70*
CCOc1ccc(/C=C(/NC(=O)c2ccccc2Cl)C(=O)O)cc1	21	0	0	1	10	-2
CCNc1nc(Oc2ccc(C(=O)OC)cc2)nc(N(C)C)n1	22	1	22	-1	31	3
CCOC(=O)Cn1cc(/C=C/[N+](=O)[O-])c2ccccc21	11	0	1	-7	13	36
CC(=O)Nc1nnc(Cc2ccccc2)s1	7	1	2	3	264*	-4
CC(O)c1cccc(NC(=O)CCCc2ccccc2)c1 (centres undefined)	6	0	2	1	9	-2
COc1cnc(-c2ccccn2)nc1N(C)C	11	-1	-1	-7	10	100*
Clc1cccc(Cl)c1-c1noc(CN2CCOCC2)n1	9	.	.	.	.	.
Cc1ccccc1Oc1cc(NC(=O)CCCn2nc(C)c([N+](=O)[O-])c2C)cc([N+](=O)[O-])c1	15	3	19	-2	6	98*
Cc1nnc(SCC(=O)NCC2CCCO2)n1-c1ccccc1 (centres undefined)	9	0	-1	-9	273*	-6
Cc1ccc(N2C(=O)C3C4C=CC(CNC(=S)N5CCN(c6ccccc6)CC5)(O4)C3C2=O)cc1 (centres undefined)	12	2	50	5	18	-4
COc1ccc(-c2nc3nc(C)cc(C)n3n2)cc1	38	1	3	-2	13	-1
O=S(=O)(c1cccs1)N1CCN(CC(O)COc2cccc(Br)c2)CC1 (centres undefined)	8	0	1	-3	10	98*
O=C1C2C3C=CC(C4CC34)C2C(=O)N1/N=C/c1ccc(-c2ccc([N+](=O)[O-])cc2)o1 (centres undefined)	8	0	3	-3	14	3
COc1ccc(C(=O)C2CCCN(Cc3ccc4nonc4c3)C2)c(OC)c1 (centres undefined)	3	4	15	-1	17	88*
CC1(C)Oc2ccc3ccc(=O)oc3c2-c2cn[nH]c21	8	0	2	90*	38	37
Cc1cc(C)n(-c2cc(N3CCN(S(=O)(=O)c4ccc(Cl)cc4)CC3)ccc2[N+](=O)[O-])n1	3	3	6	11	8	23
O=C(N/N=C/c1ccc(O)cc1)Nc1cccc2nsnc12	9	-1	-2	14	16	54*
C/C(=N/NC(=O)c1ccco1)c1cccc(NC(=O)c2ccc(C)s2)c1	1	0	8	3	10	7
CN(c1ccccc1C(=O)Nc1cccc([N+](=O)[O-])c1)S(C)(=O)=O	16	1	11	-9	10	38
O=C(CSc1n[nH]c(-c2cccs2)n1)N1CCCc2ccccc21	33	0	1	-1	19	0
COc1ccc(OCCOCC(O)CN2CCOCC2)cc1 (centres undefined)	4	0	1	7	28	-4
COc1ccc(C(=O)C2CCCN(Cc3cnc(N4CCOCC4)s3)C2)cc1F (centres undefined)	6	.	.	.	.	.
CCOC(=O)c1nc2cc3n(c(CC(C)C)c-2c1C)CC(C)=C3C	21	1	2	-6	22	64*
